These results are taken from ChEMBL document CHEMBL1122484, “An analysis of 1-(2-chloroethyl)-1-nitrosourea activity at the cellular level” (J Med Chem, 1983).

The subject of data set [1] is P388. Put plainly: Mean value for the exposure for P388 to the drug for a period of 60 min. It counts as functional. The settings on record: Mus musculus, P388, 1 h; read-out: ED50 (the source's name). A digest of the protocol:
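P388 mouse leukemia cells in log-phase suspension culture (Fischer's medium, 10% horse serum) at 1 × 10^6 cells/mL, exposed at 37 °C, pH 7.4, to graded initial drug concentrations (ethanol/water vehicle, <0.1% ethanol) in duplicate tubes for the stated period. Cells then diluted to 6.6 × 10^4 cells/mL in fresh medium, grown 48 h, Coulter counted; ED50 = dose giving 50% decrease in cell number versus untreated.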

Data set [2] deals with P388. Put plainly: Mean value for the exposure for P388 to the drug following a variety of treatment schedules at pH 7.4 and 37 degree. As to conditions: Mus musculus, read-out: ED50 (the source's name).
The nature of data set [3]: Alkylating activity was determined. The class given is ADME.
Data set [4] can be described thus: Carbamoylating activity was determined. The class given is ADME.
The nature of data set [5]: Pharmacokinetic parameter k2 was determined. It counts as ADME. The procedure, abridged: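 First-order rate constant for chemical conversion of the parent nitrosourea to its active alkylating intermediate. Measured in aqueous buffer or human serum at pH 7.4 and 37 °C.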

Consider `NC(=O)N(CCCl)N=O`, for which the values for the EC50 with P388 [1] and with P388 [2] were 6 µM and 5.7 µM, respectively. The same compound had an Alkylating activity in data set [3] of 1000. Further, in data set [4], the Carbamoylating activity came to 20. In data set [5], this compound came in with a k2 of 0.53 min⁻¹.
`O=NN(CCCl)C(=O)N[C@H]1C(O)O[C@H](CO)[C@@H](O)[C@@H]1O` (stereo not given in full) [CHLOROZOTOCIN]: the EC50 in the data set on P388 [1] is 17 µM; in the data set with P388 [2] it was 11.7 µM. Besides, the Alkylating activity in data set [3] turned out to be 450. The compound also gave a Carbamoylating activity in data set [4] of 2. In data set [5], the k2 was determined as 0.033 min⁻¹.
The corresponding values for `O=NN(CCCl)C(=O)NC1CCC(=O)NC1=O` (stereo not given) are 8.1 µM, 6.5 µM, 360, 24 and 0.027 min⁻¹.
The corresponding values for `O=NN(CCCl)C(=O)NC1CCCCC1` [LOMUSTINE] are 13 µM, 6.7 µM, 100, 100 and 0.013 min⁻¹.
As to `O=NN(CCCl)C(=O)NCCCl` [CARMUSTINE], the EC50 was found to be 13.3 µM with P388 [1] and 6.3 µM with P388 [2]. Moreover, the Alkylating activity in data set [3] is reported as 260. Moreover, the Carbamoylating activity in data set [4] is 70. For the same compound, in data set [5], the k2 worked out at 0.014 min⁻¹.
